The values that follow come from ChEMBL document CHEMBL1121898, “Potential antiestrogens. Synthesis and evaluation of mammary tumor inhibiting activity of 1,2-dialkyl-1,2-bis(3'-hydroxyphenyl)ethanes” (1981).

The species named for assay [1] is Rattus norvegicus. Description: Final number of DMBA-induced hormone-dependent mammary carcinoma tumors in rats at 9 mg. The format is functional. In outline: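 Sprague-Dawley rats carrying DMBA-induced, hormone-dependent mammary adenocarcinoma, at least one tumor >140 mm², were placed in groups of ten. Compounds were given sc, with doses in mg/kg: a single daily dose Monday to Thursday and a double dose on Friday. Ovariectomy served as a comparator group. New tumors arising during the test were counted.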

Assay [2] is filed under the species Rattus norvegicus. Put plainly: Complete remission of DMBA-induced hormone-dependent mammary carcinoma tumors in rats at 2.25 mg. The format is functional. In outline: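 Female SD rats bearing DMBA-induced, hormone-dependent mammary adenocarcinoma, with at least one tumor >140 mm², were grouped in tens. Dosing was sc per kg body weight: a single dose daily Monday–Thursday and a double dose Friday. Ovariectomy served as the comparison arm. Complete remission was defined as a tumor no longer palpable. Body weight and tumor area changes were also recorded.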

Assay [3] is filed under the species Rattus norvegicus. Put plainly: Percent change in body weight DMBA-induced hormone-dependent mammary carcinoma tumors in ovariectomised rats after 7 days. It counts as functional. A digest of the protocol: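 DMBA-induced, hormone-dependent mammary adenocarcinoma in SD rats, with ovariectomy as the treatment. Rats bearing at least one tumor >140 mm² were placed in groups of ten. Tumors were counted at the start and as new tumors. Responses were scored as complete remission, partial remission (≥50% size reduction), no change or progression, with % change in tumor area and body weight.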

For the next assay, the system named is MCF7. Description: Inhibition of estrogen receptor positive MCF-7 cell proliferation as cell number after 10 days at 10e-7 M with 10e-7 M 17-beta-estradiol. The format is functional, Homo sapiens. In outline: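 MCF-7 cells were grown in McCoy's 5a medium with fetal bovine serum stripped by DCC (0.5 h, 45 °C). Compounds were dissolved in ethanol (final ≤0.5%) and diluted in complete medium. Cells were seeded at 5×10^4 cells/plate. On day 10, three replicate plates per group were counted by Coulter counter, three counts per plate. Percent T/C = test/control. In a retest, compounds were given at 10^-7 M with 17β-estradiol at 10^-7 or 10^-8 M.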

The species entered for another assay is Mus musculus. Put plainly: Vaginal cornification test in mice at 5 ug; predominant cellular component leucocytes (diestrus). It counts as functional, organism-based. In outline: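 Female NMRI mice (~15 g) were ovariectomized; castration was confirmed at 10 days by leucocyte smears. Mice were primed with estradiol 3-benzoate 0.2 μg, and only responders showing estrus were kept. Groups of three received sc test compound in 0.1 mL olive oil daily for 3 days. Saline vaginal smears were taken 6, 24, 30, 48 and 54 h after the last dose and scored by Allen-Doisy.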

Assay [4] has as its target Estrogen receptor (Mus musculus) (UniProt O08537+P19785). Put plainly: Antiestrogenic activity in uterotrophic test in mice at 25 ug (experiment 2). The format is functional. In outline: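 Immature female NMRI mice, 20 days old (14.5 ± 1.2 g), randomly grouped 10 per group. Each received a daily sc injection for 3 days of 0.1 mL olive oil solution containing test compound, together with estrone to stimulate uterine growth. Uteri were removed 24 h after the last injection and weighed. Results are reported as % inhibition of the estrone-stimulated uterine weight gain, mean ± SD.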

Calls of active or inactive are those of the source.

Chain of Estrogen receptor (Mus musculus) (O08537 whole entry, looked up): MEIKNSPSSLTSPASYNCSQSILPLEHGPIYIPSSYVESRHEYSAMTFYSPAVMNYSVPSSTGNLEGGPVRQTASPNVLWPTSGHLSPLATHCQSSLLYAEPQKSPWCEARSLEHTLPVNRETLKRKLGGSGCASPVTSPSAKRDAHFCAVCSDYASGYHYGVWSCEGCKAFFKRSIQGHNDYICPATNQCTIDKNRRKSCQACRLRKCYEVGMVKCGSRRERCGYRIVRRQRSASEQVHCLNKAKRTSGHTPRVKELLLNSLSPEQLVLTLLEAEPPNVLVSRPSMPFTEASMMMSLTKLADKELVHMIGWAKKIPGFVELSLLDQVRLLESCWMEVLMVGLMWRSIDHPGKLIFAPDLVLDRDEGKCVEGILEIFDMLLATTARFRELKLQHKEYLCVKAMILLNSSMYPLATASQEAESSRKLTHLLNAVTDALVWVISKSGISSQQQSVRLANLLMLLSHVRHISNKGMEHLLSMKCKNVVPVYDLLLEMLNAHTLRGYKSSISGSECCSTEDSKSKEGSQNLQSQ
Chain of Estrogen receptor (Mus musculus) (P19785 whole entry, looked up): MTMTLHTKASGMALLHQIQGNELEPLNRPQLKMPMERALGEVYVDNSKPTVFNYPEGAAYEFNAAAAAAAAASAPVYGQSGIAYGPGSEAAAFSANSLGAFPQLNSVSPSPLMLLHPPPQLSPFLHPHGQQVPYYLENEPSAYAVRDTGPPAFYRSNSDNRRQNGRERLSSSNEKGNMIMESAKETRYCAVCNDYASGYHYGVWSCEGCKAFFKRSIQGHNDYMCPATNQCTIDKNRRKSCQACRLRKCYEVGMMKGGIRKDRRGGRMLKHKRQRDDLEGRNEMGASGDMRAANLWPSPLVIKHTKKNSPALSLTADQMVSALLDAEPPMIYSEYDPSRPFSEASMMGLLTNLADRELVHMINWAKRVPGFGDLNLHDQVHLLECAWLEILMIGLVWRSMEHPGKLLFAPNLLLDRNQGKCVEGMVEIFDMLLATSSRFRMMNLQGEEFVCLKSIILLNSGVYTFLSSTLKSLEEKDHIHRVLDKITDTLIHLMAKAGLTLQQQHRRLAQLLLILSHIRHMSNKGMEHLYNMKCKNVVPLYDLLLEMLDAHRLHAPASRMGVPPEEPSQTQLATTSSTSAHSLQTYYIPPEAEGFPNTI

`CCCC(c1cccc(O)c1)C(CCC)c1cccc(O)c1` (stereo unspecified) displayed a No. of tumors in the assay filed under Rattus norvegicus [1] of 1. The Tumors in the assay filed under Rattus norvegicus [2] is 25%. For the same compound, the Change in the assay filed under Rattus norvegicus [3] is 3.6%.

In the assay on MCF7, `CCC(c1cccc(O)c1)C(CC)c1cccc(O)c1` (stereo in doubt; 20) yielded a Cell number of 5600. Moreover, the outcome in the assay listed under Mus musculus was inactive. This compound gave an Effect in assay [4] of 28.1.
